MIC data for 3 compounds are collected here from ChEMBL document CHEMBL1781879, “Synthesis and biological characterization of arylomycin B antibiotics” (2011).

Molecules are shown by their SMILES. ≈ marks a conversion by molar mass, not a printed value.

The test system of one test is Pseudomonas aeruginosa. Nature of the test: Antibacterial activity against 1 x 10^7 CFU/mL Pseudomonas aeruginosa PAO1 PAS2008 harboring LepB P84L mutant in cation-adjusted Mueller Hinton 2 broth after 24 hrs by CLSI broth microdilution method. Particulars: PAO1 PAS2008, 24 h. It is filed as functional. In outline: (§1)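 CLSI broth microdilution in cation-adjusted Mueller Hinton II broth. Inoculum made by suspending organisms grown on solid media in the same broth and diluting to 1×10^7 CFU/ml; 5 μl added to 100 μl medium containing graded compound concentrations. MIC is the lowest concentration preventing visible growth, from at least three independent experiments.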
For orientation: In broth dilution the organism is exposed to a series of concentrations in liquid medium.

Test [1] can be described thus: Antibacterial activity against 1 x 10^7 CFU/mL Staphylococcus aureus NCTC 8325 PAS8001 harboring SpsB P29S mutant in cation-adjusted Mueller Hinton 2 broth after 24 hrs by CLSI broth microdilution method. It counts as functional, Staphylococcus aureus subsp. aureus NCTC 8325. Conditions: PAS8001, 24 h. In outline: as §1
Test [2] relates to Staphylococcus epidermidis. Nature of the test: Antibacterial activity against 1 x 10^7 CFU/mL wild-type Staphylococcus epidermidis RP62A in cation-adjusted Mueller Hinton 2 broth after 24 hrs by CLSI broth microdilution method. It counts as functional. In outline: (§2)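 CLSI broth microdilution. Bacteria from solid media were suspended in the test broth at 1×10^7 cfu/ml, and 5 μl was added to 100 μl medium containing compound. Media were cation-adjusted Mueller Hinton II (R. opacus, S. epidermidis), Todd Hewitt (S. pyogenes, S. pneumoniae) and Trypticase Soy Yeast broth (L. lactis). MIC was the lowest concentration inhibiting visible growth, from at least three independent experiments.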

For the next test, the system named is Brevibacillus brevis. The test can be described thus: Antibacterial activity against 1 x 10^6 CFU/mL Brevibacillus brevis ATCC 8246 in cation-adjusted Mueller Hinton 2 broth after 24 hrs by CLSI broth microdilution method. It is filed as functional. Particulars: ATCC 8246, 24 h. In outline:
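Brevibacillus brevis: 10⁶ cfu inoculated into 1 ml cultures in cation-adjusted Mueller Hinton II broth with compound and 1% DMSO final. Parallel tubes used 0.8% nutrient broth with 0.5% NaCl or without NaCl. Cultures shaken at 28 °C for 24 h. MIC was the lowest concentration inhibiting visible growth.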

Test [3] can be described thus: Antibacterial activity against 1 x 10^7 CFU/mL Escherichia coli MG1655 PAS0260 harboring LepB P84L mutant in cation-adjusted Mueller Hinton 2 broth after 24 hrs by CLSI broth microdilution method. Conditions: PAS0260, 24 h. It counts as functional, Escherichia coli str. K-12 substr. MG1655. In outline: as §1
A further test relates to Streptococcus pneumoniae. Nature of the test: Antibacterial activity against 1 x 10^7 CFU/mL Streptococcus pneumoniae R800 in Todd Hewitt broth after 24 hrs by CLSI broth microdilution method. It is filed as functional. Conditions: R800, 24 h. In outline:
as §2

The next test relates to Lactococcus lactis. The test can be described thus: Antibacterial activity against 1 x 10^7 CFU/mL Lactococcus lactis ATCC 19257 in trypticase soy yeast broth after 24 hrs by CLSI broth microdilution method. Particulars: ATCC 19257, 24 h. It counts as functional. In outline: as §2
Another test relates to Streptococcus pyogenes. Nature of the test: Antibacterial activity against 1 x 10^7 CFU/mL Streptococcus pyogenes M1-5448 in Todd Hewitt broth after 24 hrs by CLSI broth microdilution method. It is filed as functional. Particulars: M1-5448, 24 h. In outline:
as §2

The next test relates to Rhodococcus opacus. The test can be described thus: Antibacterial activity against 1 x 10^7 CFU/mL Rhodococcus opacus DSM 1069 in cation-adjusted Mueller Hinton 2 broth after 24 hrs by CLSI broth microdilution method. It is filed as functional. Conditions: DSM 1069, 24 h. In outline:
as §2

In the next test the test system is Prescottella equi. Nature of the test: Antibacterial activity against 1 x 10^7 CFU/mL Rhodococcus equi ATCC 6939 in cation-adjusted Mueller Hinton 2 broth after 24 hrs by CLSI broth microdilution method. It counts as functional. Particulars: Rhodococcus (subgen. Prescottella) equi, ATCC 6939, 24 h. In outline: as §1
Another test has as its system Streptococcus agalactiae. Nature of the test: Antibacterial activity against 1 x 10^7 CFU/mL Streptococcus agalactiae COH1 after 24 hrs by CLSI broth microdilution method. It is filed as functional. Particulars: COH1, 24 h. In outline: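 Streptococcus agalactiae tested by CLSI broth microdilution in both cation-adjusted Mueller Hinton II and Todd Hewitt broth. Inoculum was a suspension from solid media at 1×10^7 cfu/ml, with 5 μl added to 100 μl medium containing compound. MIC was the lowest concentration inhibiting visible growth, from at least three independent experiments.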

The nature of test [4]: Antibacterial activity against 1 x 10^7 CFU/mL Staphylococcus epidermidis RP62A PAS9002 harboring Sps1B-S31P mutant in cation-adjusted Mueller Hinton 2 broth after 24 hrs by CLSI broth microdilution method. It is filed as functional. Conditions: PAS9002, 24 h. In outline: as §1
Test [5] deals with Corynebacterium glutamicum. The test can be described thus: Antibacterial activity against 1 x 10^7 CFU/mL Corynebacterium glutamicum ATCC 44475 in cation-adjusted Mueller Hinton 2 broth after 24 hrs by CLSI broth microdilution method. It counts as functional. Conditions: ATCC 44475, 24 h. In outline: as §1

Turning to `CCCCCCCCCCCCCCCC(=O)N(C)[C@H](CO)C(=O)N[C@H](C)C(=O)NCC(=O)N(C)[C@@H]1C(=O)N[C@@H](C)C(=O)N[C@H](C(=O)O)Cc2cc(N)c(O)c(c2)-c2cc1ccc2O`, the MIC (in general, the lowest concentration that inhibits growth of the organism) was 32 µg/mL (≈ 35.7 µM) against Pseudomonas aeruginosa; 64 µg/mL (≈ 71.4 µM) in test [1]; 8 µg/mL (≈ 8.93 µM) in test [2]; greater than 64 µg/mL with Brevibacillus brevis; 16 µg/mL (≈ 17.9 µM) in test [3].
Take `CCCCCCCCCCCCCCCC(=O)N(C)[C@H](CO)C(=O)N[C@H](C)C(=O)NCC(=O)N(C)[C@@H]1C(=O)N[C@@H](C)C(=O)N[C@H](C(=O)O)Cc2cc(c(O)c([N+](=O)[O-])c2)-c2cc1ccc2O`: the MIC against Streptococcus pneumoniae was 16 µg/mL (≈ 17.3 µM); against Pseudomonas aeruginosa, 4 µg/mL (≈ 4.32 µM); against Lactococcus lactis it was 32 µg/mL (≈ 34.6 µM); with Streptococcus pyogenes it was 4 µg/mL (≈ 4.32 µM); in [1], 4 µg/mL (≈ 4.32 µM); against Rhodococcus opacus it was 4 µg/mL (≈ 4.32 µM). Further, the MIC with Prescottella equi is 32 µg/mL (≈ 34.6 µM); with Streptococcus agalactiae it was 8 µg/mL (≈ 8.64 µM); in test [2], 0.25 µg/mL (≈ 0.27 µM); against Brevibacillus brevis it was greater than 64 µg/mL; in test [3], 2 µg/mL (≈ 2.16 µM); in test [4] it was 8 µg/mL (≈ 8.64 µM). The same compound had an MIC in test [5] of 2 µg/mL (≈ 2.16 µM).
In the case of `CCCCCCCCCCCCCCCC(=O)N(C)[C@H](CO)C(=O)N[C@H](C)C(=O)NCC(=O)N(C)[C@@H]1C(=O)N[C@@H](C)C(=O)N[C@H](C(=O)O)Cc2ccc(O)c(c2)-c2cc1ccc2O` [ARYLOMYCIN C16], the MIC was 8 µg/mL (≈ 9.08 µM) in the test on Streptococcus pneumoniae; 4 µg/mL (≈ 4.54 µM) in the test on Pseudomonas aeruginosa; 16 µg/mL (≈ 18.2 µM) with Lactococcus lactis; 8 µg/mL (≈ 9.08 µM) in the test on Streptococcus pyogenes; 4 µg/mL (≈ 4.54 µM) in test [1]; 1 µg/mL (≈ 1.13 µM) against Rhodococcus opacus. In addition, the MIC in the test on Prescottella equi was 16 µg/mL (≈ 18.2 µM); in the test on Streptococcus agalactiae, greater than 128 µg/mL; in [2], 0.25 µg/mL (≈ 0.284 µM); against Brevibacillus brevis it was greater than 64 µg/mL; in test [3], 2 µg/mL (≈ 2.27 µM); in test [4], 8 µg/mL (≈ 9.08 µM). Further, 2 µg/mL (≈ 2.27 µM) was the least that counted as inhibitory in test [5] (MIC).
